Assay outcomes as filed in PubChem BioAssay.
The list is not random: actives were taken first. Their share in the collection is about 4.2%.
TAAR1 antagonist: human TAAR1 antagonism | Q96RJ0 | AID 624466 | 1.5% of 360,000 active | inhibition, % at 3 µM | CHO RD-HGA16 TAAR1, Fluo-8 calcium fluorescence, antagonist;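 active = inhibition above a per-plate cutoff, the mean inhibition of test compounds on that plate plus 3 SD, cut at about 49% in these data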
Target sequence (Q96RJ0 whole entry, looked up): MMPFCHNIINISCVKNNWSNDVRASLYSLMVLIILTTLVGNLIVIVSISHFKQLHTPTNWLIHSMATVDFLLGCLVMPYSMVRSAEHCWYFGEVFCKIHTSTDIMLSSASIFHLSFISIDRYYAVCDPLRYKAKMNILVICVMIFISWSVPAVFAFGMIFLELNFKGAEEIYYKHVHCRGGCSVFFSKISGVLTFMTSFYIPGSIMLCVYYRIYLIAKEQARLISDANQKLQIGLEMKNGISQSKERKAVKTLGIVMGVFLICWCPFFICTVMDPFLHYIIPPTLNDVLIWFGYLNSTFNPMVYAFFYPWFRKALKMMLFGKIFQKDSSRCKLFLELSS
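test system = CHO RD-HGA16 cells bearing hTAAR1 | replication = singlicate | controls = DMSO-only wells and EC80 β-PEA-stimulated wells | reagent = EC80 β-phenethylamine stimulus | read-out basis = percent inhibition of PEA-evoked calcium signal, max/basal emission ratio | schedule = seeding 17-24 h prior, 75-min 37 °C, 30-min RT dye loading | signal = kinetic Fluo-8 calcium fluorescence measurement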
OX1R antag-1: blocks the human orexin 1 receptor; O43613; CHO/OX1R cells, Fluo-8 calcium fluorescence, orexin A; inhibition, % at 5 µM; 0.43% of 330,000 active; AID 434989;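 active = inhibition above its plate's threshold, mean inhibition of all tested compounds on the plate plus 3 SD, cut at about 37% in these data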
GalR3 antag: blocks the human galanin receptor 3; HEK293 GalR3-CNG cAMP membrane potential fluorescence; galR3 body fused to GalR1 C-terminus; inhibition, % at 3 µM; 0.44% of 360,000 active;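 active = inhibition above the screen-wide average plus 3 SD, cut at about 13% in these data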;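 also: forskolin and galanin both at EC90 stimulate the cells; cAMP rise reported by CNG channel membrane potential dye signal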
Target sequence (O60755 1-299 limits assumed): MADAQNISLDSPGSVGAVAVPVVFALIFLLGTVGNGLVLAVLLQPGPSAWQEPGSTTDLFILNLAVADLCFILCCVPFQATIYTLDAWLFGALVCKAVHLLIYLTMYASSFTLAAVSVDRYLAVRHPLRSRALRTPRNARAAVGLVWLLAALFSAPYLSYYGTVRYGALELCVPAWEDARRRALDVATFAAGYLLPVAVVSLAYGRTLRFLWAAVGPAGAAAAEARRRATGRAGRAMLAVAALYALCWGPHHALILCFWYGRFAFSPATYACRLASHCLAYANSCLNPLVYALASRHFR
TAAR1 agonist: agonists of human TAAR1; CHO RD-HGA16 TAAR1, Fluo-8 calcium fluorescence; vehicle wells 0%, saturating PEA agonist 100%; activation, % at 3 µM; 0.99% of 360,000 active;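 active = activation above the mean activation of all test compounds in the run plus 3 SD, cut at about 38% in these data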
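Benchmarks: low control DMSO, high control PEA (EC100); System: CHO RD-HGA16 cells carrying human TAAR1 plus Gα16; Detection: Fluo-8 fluorescence, 5 s baseline then 140 s kinetic read; Schedule: 17-24 h plating, Fluo-8 75 min 37 °C, 30 min RT; Read-out basis: % activation from peak over basal fluorescence ratio, DMSO-to-PEA scaled.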
OX1R antag-2: antagonists of human orexin 1 receptor (OX1R); O43613; OX1R-expressing cells, FRET antagonist read-out; inhibition, % at 6.6 µM; 1.8% of 330,000 active; in the data active = inhibition mostly above about 38%, no sharp cut-off; inactive = mostly below about 40%
CHO parental Ca: signal in parental CHO cells, OX1R antagonist counter-screen. parental CHO-K1, ATP-induced calcium, Fluo-8 fluorescence. inhibition, % at 5.6 µM. AID 463079. 0.63% of 330,000 active;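 active = inhibition above that plate's mean sample inhibition plus 3 SD, cut at about 26% in these data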
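Test system: untransfected parental CHO cell line; also added: ATP stimulus; dosing: 5.6 µM, single dose; signal: calcium-sensitive Fluo-8 fluorescence; measure: percent inhibition of ATP-evoked calcium rise, normalized to controls; benchmarks: low control ATP plus DMSO, high control DMSO only; replication: one well per compound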
OX1R HTRF conf: confirmation of human orexin 1 receptor antagonists, HTRF format. 49% of 1,800 active. inhibition, % at 6.6 µM. OX1R-expressing cells, HTRF antagonist assay. AID 492964. shares compounds with OX1R antag-2; in the data active = inhibition above about 55%;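 also: CHO cells expressing OX1R stimulated with orexin A at about EC80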
CHO-K1 HTRF cnt: counter-screen: parental CHO-K1 HTRF response; shares compounds with OX1R antag-2; parental CHO-K1 cells, HTRF counterscreen; inhibition, % at 6.6 µM; 48% of 1,800 active; in the data active = inhibition above about 17%
Each line names hits and unclear results; the compound was inactive in the other large screens (follow-up assays come after a bar, where shown).

O=[N+]([O-])c1ccc(C2=Nn3cnnc3SC2)cc1	OX1R antag-2 87.8 | OX1R HTRF conf 57.8 | CHO-K1 HTRF cnt 93.1
O=C1c2cccc3cccc(c23)C(=O)N1c1ccccn1	OX1R antag-2 98.6 | OX1R HTRF conf 61.2 | CHO-K1 HTRF cnt 60.3
O=C(CNC(=O)c1ccccc1)c1ccccc1	OX1R antag-2 84.8 | OX1R HTRF conf inactive | CHO-K1 HTRF cnt inactive
CCOCCSC1=C(C#N)C(c2cccs2)C(C(C)=O)=C(C)N1 (configuration not stated)	none
COc1cc(/C=C/C(=O)OCC(=O)NNC(=O)c2cc(Cl)ccc2OC)ccc1O	none
Cn1c(SCC(=O)N/N=C/c2ccc([N+](=O)[O-])s2)nnc1-c1ccccc1	OX1R antag-2 87 | OX1R HTRF conf inactive | CHO-K1 HTRF cnt 52
COc1ccc(-c2cnc3nc[nH]c(=O)c3n2)cc1	OX1R antag-2 196.6 | OX1R HTRF conf 56.5 | CHO-K1 HTRF cnt 90.1
c1ccc2c(-c3nc4ncccc4o3)cccc2c1	OX1R antag-2 90 | OX1R HTRF conf 89 | CHO-K1 HTRF cnt inactive
O=C(Nc1ccc(Cl)cc1)Nc1nc(-c2ccccc2)cs1	none
Cc1cc(N=NC(=O)c2ccccc2O)c2ccccc2c1O	OX1R antag-2 120 | OX1R HTRF conf 94 | CHO-K1 HTRF cnt 48
Cc1ccc(S(=O)(=O)CCc2nnc(NC(=O)c3ccco3)s2)cc1	none (no result: TAAR1 antagonist, GalR3 antag, TAAR1 agonist)
Cn1cc(Cl)c(C(=O)N/N=C/c2ccc3c4c(cccc24)CC3)n1	OX1R antag-2 92 (no result: TAAR1 antagonist, GalR3 antag, TAAR1 agonist) | OX1R HTRF conf 84 | CHO-K1 HTRF cnt inactive
COc1cccc2cc(-c3nc4ccccc4[nH]3)c(=O)oc12	none
Cn1c(O)c(N=NC(=O)c2ccccc2O)c2ccccc21	OX1R antag-2 121 | OX1R HTRF conf 91 | CHO-K1 HTRF cnt 29
CN(C)C(CNC(=O)c1cc2ccccc2oc1=O)c1ccccc1 (configuration not stated)	OX1R antag-2 92 | OX1R HTRF conf inactive | CHO-K1 HTRF cnt 43
CCOC(=O)C1CCN(C2=C(NS(=O)(=O)c3ccc(Cl)cc3)C(=O)c3ccccc3C2=O)CC1	OX1R antag-2 114 | OX1R HTRF conf 119 | CHO-K1 HTRF cnt 42
O=c1[nH]c(Cc2ccccc2)nc2scc(-c3ccccc3)c12	none
COC(=O)N/N=C/c1ccc([N+](=O)[O-])s1	OX1R antag-2 106 | OX1R HTRF conf inactive | CHO-K1 HTRF cnt 85
Cc1ccc(NCc2nc3ccccc3n2C)cc1C	none
NC(=O)NN=C1CCn2cccc21	none (no result: OX1R antag-1, OX1R antag-2, CHO parental Ca)
O=C1N=C(N2CCOCC2)SC1=Cc1ccco1	none (no result: OX1R antag-1, OX1R antag-2, CHO parental Ca)
O=C(NC1CCCCC1)C(c1ccc(F)cc1)N(Cc1ccccc1)C(=O)CN1C(=O)c2ccccc2S1(=O)=O (configuration not stated)	none
CCNC(=S)N1CCN(CCN2C(=O)c3cccc4cccc(c34)C2=O)CC1	none
O=Nc1c2nc3ccccc3n(O)c-2c2ccccc12	OX1R antag-2 90.7 | OX1R HTRF conf inactive | CHO-K1 HTRF cnt 48.9
CCN1CCN(CCCNC(=O)c2cc3cc4ccc(OC)cc4nc3o2)CC1	OX1R antag-2 104 (no result: TAAR1 antagonist, GalR3 antag, TAAR1 agonist) | OX1R HTRF conf inactive | CHO-K1 HTRF cnt 41
CC1(C)CC2(CC(c3ccccc3)Oc3cc(O)ccc32)NC(=S)N1 (configuration not stated)	none
CCC(C(=O)Nc1ncc(C)s1)c1ccccc1 (configuration not stated)	none
COCCn1c(=N)c(C(=O)NCc2ccco2)cc2c(=O)n3cc(C)ccc3nc21	OX1R antag-2 108 | OX1R HTRF conf inactive | CHO-K1 HTRF cnt 69
CCOc1ccc(S(=O)(=O)N(C)c2ccc(OCC(=O)N3c4ccc(C)cc4C4CN(C)CCC43)cc2)cc1 (configuration not stated)	none
C#CCn1c(O)c(N=NC(=O)CNC(=O)c2cccnc2)c2ccccc21	none
O=[n+]1cc(-c2cc3ccccc3o2)n([O-])c2c1CCCC2	OX1R antag-2 89.1 | OX1R HTRF conf inactive | CHO-K1 HTRF cnt 43.8
CCOC(=O)c1c(=O)n(O)c2ccc(OC)cc2[n+]1[O-]	OX1R antag-2 118.2 | OX1R HTRF conf inactive | CHO-K1 HTRF cnt 62.0
Cc1cccc(-n2nc([N+](=O)[O-])c(=NC3CCN(Cc4ccccc4)CC3)n2O)c1	OX1R antag-2 83.3 | OX1R HTRF conf inactive | CHO-K1 HTRF cnt 42.1
CCOCCOC(=O)c1[nH]c2c(c1C)C(=O)CC(c1ccc(OC)c(OC)c1)C2 (configuration not stated)	none
O=C(NCc1cccs1)C1CCN(S(=O)(=O)c2ccc(Br)s2)CC1	none
Cc1ccc(NC(=O)c2ccncc2)cc1[N+](=O)[O-]	OX1R antag-2 105 | OX1R HTRF conf inactive | CHO-K1 HTRF cnt 32
CCS(=O)(=O)c1ccc(Sc2nncn2C)c([N+](=O)[O-])c1	OX1R antag-2 96 | OX1R HTRF conf inactive | CHO-K1 HTRF cnt 51
CCCCCCSc1ccc(-c2nc3ccc(C)cn3c2NCc2ccccc2)cc1OC	none
Clc1cccc(/C=N\Nc2nccs2)c1	OX1R antag-2 82 | OX1R HTRF conf inactive | CHO-K1 HTRF cnt inactive
Cc1oc2c(cc(NS(=O)(=O)c3ccc(Cl)cc3)c3ccccc32)c1C(=O)O	none (no result: OX1R antag-1, OX1R antag-2, CHO parental Ca)
O=C(N/N=C/c1ccc([N+](=O)[O-])s1)c1ccccc1	OX1R antag-2 107 | OX1R HTRF conf inactive | CHO-K1 HTRF cnt 52
COCCNCC(=O)Nc1ccc(C)c(S(=O)(=O)N2CCCCC2)c1	OX1R antag-2 100 | OX1R HTRF conf inactive | CHO-K1 HTRF cnt inactive
Cc1nc2c(C(=O)Nc3ccc(N4CCCC(O)C4)cc3)snc2c(=O)[nH]1 (configuration not stated)	OX1R antag-2 95 | OX1R HTRF conf inactive | CHO-K1 HTRF cnt 59
O=C(Nc1cccc(N=Cc2cc(Cl)cc(Br)c2O)c1)c1ccco1	none
Cc1cc(NC(=O)c2ccc(N3CCCC3)c([N+](=O)[O-])c2)no1	none
C[C@@H](C(=O)Nc1ccc2ccccc2c1)[C@@H]1C[C@@]1(C)[C@@H](NC(=O)c1cnccn1)c1ccccc1	none
Cn1c(=O)n(C)c2cc(/C=C3/SC(=O)N(CC(=O)N4CCOCC4)C3=O)ccc21	OX1R antag-2 83.3 | OX1R HTRF conf inactive | CHO-K1 HTRF cnt 53.5
O=C(O)c1ccc(NC2=C(Cl)C(=O)c3ccccc3C2=O)cc1	OX1R antag-2 84.4 | OX1R HTRF conf 70.3 | CHO-K1 HTRF cnt 34.2
O=C(O)c1cccc2c1C(=O)c1ccccc1C2=O	OX1R antag-2 85.0 | OX1R HTRF conf 63.8 | CHO-K1 HTRF cnt 110.1
Cn1c(O)c(N=NC(=O)CNC(=O)c2ccco2)c2ccccc21	OX1R antag-2 79 | OX1R HTRF conf inactive | CHO-K1 HTRF cnt 48
